Assays:
Details in all cases: stereoisomer not certain
OR10G2 (Homo sapiens) = molecular target: T1, OR10G2 (Homo sapiens) (UniProt Q8NGC3)
T1 sequence (whole entry): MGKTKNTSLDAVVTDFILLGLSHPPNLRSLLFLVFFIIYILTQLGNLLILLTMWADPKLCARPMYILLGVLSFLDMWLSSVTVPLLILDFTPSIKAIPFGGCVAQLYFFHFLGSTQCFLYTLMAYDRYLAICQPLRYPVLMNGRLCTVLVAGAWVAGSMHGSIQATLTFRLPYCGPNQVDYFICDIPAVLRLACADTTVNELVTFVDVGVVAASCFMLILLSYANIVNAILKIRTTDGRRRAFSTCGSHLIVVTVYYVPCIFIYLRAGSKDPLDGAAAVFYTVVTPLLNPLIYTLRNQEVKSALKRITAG
Summary of the method: (§1)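 Each entry records the cell line, G-protein, co-transfected protein and tags used. Methods varied with the source, often transient luciferase assays in mammalian cell lines. A receptor–molecule pair is called responsive (active) if the original authors judged its signal statistically different from baseline and non-responsive (inactive) otherwise.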

OR10G3 (Homo sapiens) = molecular target: T2, OR10G3 (Homo sapiens) (UniProt Q8NGC4)
T2 sequence (whole entry): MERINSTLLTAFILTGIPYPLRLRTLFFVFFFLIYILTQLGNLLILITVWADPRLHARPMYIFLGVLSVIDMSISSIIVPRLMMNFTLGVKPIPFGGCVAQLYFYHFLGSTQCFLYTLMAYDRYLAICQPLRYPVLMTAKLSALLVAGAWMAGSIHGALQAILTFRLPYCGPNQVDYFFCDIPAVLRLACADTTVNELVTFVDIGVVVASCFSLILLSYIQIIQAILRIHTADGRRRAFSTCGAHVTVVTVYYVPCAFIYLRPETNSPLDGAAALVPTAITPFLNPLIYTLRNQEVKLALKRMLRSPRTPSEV
Summary of the method: as §1

OR10G4 (Homo sapiens) = molecular target: T3, OR10G4 (Homo sapiens) (UniProt Q8NGN3)
T3 sequence (whole entry): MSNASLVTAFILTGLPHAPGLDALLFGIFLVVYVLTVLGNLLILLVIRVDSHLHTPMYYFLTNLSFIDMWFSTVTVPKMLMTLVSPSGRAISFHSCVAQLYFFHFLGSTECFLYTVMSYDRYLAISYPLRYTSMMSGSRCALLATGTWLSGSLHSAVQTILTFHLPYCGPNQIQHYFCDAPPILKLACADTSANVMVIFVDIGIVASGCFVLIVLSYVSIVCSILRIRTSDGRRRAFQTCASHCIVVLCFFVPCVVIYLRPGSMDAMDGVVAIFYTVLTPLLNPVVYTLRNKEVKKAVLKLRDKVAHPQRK
Summary of the method: as §1

OR10G6 (Homo sapiens) = molecular target: T4, OR10G6 (Homo sapiens) (UniProt Q8NH81)
T4 sequence (whole entry): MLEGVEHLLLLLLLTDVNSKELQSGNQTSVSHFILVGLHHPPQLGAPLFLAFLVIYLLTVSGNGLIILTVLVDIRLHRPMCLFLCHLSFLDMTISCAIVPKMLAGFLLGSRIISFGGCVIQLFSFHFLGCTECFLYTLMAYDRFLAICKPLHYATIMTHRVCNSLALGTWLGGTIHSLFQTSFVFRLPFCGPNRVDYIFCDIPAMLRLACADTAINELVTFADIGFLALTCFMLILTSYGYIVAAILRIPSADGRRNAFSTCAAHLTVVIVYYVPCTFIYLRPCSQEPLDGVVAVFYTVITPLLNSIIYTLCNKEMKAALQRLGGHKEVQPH
Summary of the method: as §1

OR10G7 (Homo sapiens) = molecular target: T5, OR10G7 (Homo sapiens) (UniProt Q8NGN6)
T5 sequence (whole entry): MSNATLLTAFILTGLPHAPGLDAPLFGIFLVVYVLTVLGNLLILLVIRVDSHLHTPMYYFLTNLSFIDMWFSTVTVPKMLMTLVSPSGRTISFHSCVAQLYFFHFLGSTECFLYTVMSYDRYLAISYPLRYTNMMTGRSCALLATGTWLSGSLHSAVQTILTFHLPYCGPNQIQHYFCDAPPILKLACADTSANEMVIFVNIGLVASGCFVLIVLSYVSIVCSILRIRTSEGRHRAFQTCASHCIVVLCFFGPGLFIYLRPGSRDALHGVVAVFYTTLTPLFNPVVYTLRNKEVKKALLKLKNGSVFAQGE
Summary of the method: as §1

OR10G8 (Homo sapiens) = molecular target: T6, OR10G8 (Homo sapiens) (UniProt Q8NGN5)
T6 sequence (whole entry): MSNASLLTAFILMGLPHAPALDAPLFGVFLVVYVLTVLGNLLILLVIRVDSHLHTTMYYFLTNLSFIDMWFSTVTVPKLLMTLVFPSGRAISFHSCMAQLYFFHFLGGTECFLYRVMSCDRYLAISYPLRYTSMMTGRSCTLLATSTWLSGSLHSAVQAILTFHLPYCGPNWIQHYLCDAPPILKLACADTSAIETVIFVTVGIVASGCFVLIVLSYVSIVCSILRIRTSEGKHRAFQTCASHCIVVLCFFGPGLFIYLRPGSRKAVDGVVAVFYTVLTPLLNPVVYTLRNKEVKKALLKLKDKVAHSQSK
Summary of the method: as §1

OR10G9 (Homo sapiens) = molecular target: T7, OR10G9 (Homo sapiens) (UniProt Q8NGN4)
T7 sequence (whole entry): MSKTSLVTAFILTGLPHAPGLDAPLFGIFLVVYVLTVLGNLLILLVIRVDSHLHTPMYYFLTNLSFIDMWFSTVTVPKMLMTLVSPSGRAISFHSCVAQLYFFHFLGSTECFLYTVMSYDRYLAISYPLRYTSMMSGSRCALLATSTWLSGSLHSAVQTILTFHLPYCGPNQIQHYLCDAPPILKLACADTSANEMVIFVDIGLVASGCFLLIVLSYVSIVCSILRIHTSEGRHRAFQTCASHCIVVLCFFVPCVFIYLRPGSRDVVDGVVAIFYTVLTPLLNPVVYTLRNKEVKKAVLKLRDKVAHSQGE
Summary of the method: as §1

OR10H1 (Homo sapiens) = molecular target: T8, OR10H1 (Homo sapiens) (UniProt Q9Y4A9)
T8 sequence (whole entry): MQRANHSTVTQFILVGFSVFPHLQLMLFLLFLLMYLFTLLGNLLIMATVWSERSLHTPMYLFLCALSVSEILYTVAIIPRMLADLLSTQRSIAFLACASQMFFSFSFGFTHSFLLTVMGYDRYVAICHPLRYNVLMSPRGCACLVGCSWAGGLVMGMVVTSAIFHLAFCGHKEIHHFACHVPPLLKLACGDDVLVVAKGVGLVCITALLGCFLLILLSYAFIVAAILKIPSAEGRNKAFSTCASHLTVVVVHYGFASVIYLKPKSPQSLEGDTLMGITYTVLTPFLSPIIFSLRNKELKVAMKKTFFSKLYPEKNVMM
Summary of the method: as §1

OR10H2 (Homo sapiens) = molecular target: T9, OR10H2 (Homo sapiens) (UniProt O60403)
T9 sequence (whole entry): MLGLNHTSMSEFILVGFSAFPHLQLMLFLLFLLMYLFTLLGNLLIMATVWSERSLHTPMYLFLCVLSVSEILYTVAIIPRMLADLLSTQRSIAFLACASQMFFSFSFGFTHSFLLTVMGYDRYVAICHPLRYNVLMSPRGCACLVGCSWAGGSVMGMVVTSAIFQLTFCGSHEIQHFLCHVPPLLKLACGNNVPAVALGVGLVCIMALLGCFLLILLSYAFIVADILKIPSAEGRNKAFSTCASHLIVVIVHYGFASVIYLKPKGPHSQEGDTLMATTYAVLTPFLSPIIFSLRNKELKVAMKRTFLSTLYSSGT
Summary of the method: as §1

Measured: odorant receptor agonist call

CCCC(S)CCOC(C)=O (centres undefined)
inactive: all assays above
